Ecoli WT expand: growth inhibitors of E. coli BW25113 wild type. OD600 absorbance. growth inhibition, % at 100 µM. hit rate 0.15% among 98,000;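 active = growth inhibition above about 50% at one test dose, limit read from the data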;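 also: growth measured after 20 h incubation at 37 °C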
Calb biofilm kill: kills Candida albicans biofilms; C. albicans biofilm + clotrimazole, Alamar Blue; inhibition, % at 6 µM; hit rate 0.14% among 85,000;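 active = inhibition above 20%; inactive = inhibition below 20%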;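 also: preformed 24 hr biofilms exposed to compound for 48 hr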
PostGolgi ctrl: inhibits growth of the yeast control strain. inhibition, % at 10 µM. hit rate 5% among 98,000. efflux-deficient yeast background strain, growth absorbance A615, 16 h
Ecoli tolC: blocks growth of E. coli BW25113 tolC mutant; hit rate 2.2% among 65,000; growth inhibition, % at 10 µM (by protocol); OD615;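 active = growth inhibition at or above a cutoff equal to the mean over every tested compound plus 3 SD, cut at about 60% in these data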;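 also: growth measured after 20 h incubation at 37 °C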
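Test system – E. coli BW25113 ΔtolC::kan, tolC deletion mutant strain · Detection – OD at 615 nm · Buffer or medium – LB with kanamycin 50 µg/mL · Times – 20 h compound exposure of bacteria at 37 °C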
PostGolgi yeast: growth inhibition of a yeast mutant, post-Golgi transport screen; post-Golgi transport phenotypic cell assay; inhibition, % at 10 µM; hit rate 0.9% among 98,000; AID 739;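 also: yeast cells grown in 1536-well plates; yeast grown about 18 h at 30C before absorbance read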
Pyk2 oligo antag: antagonists of human Pyk2 oligomerization | Q293 cells, Pyk2 FERM NanoBiT luminescence; active compounds read low | hit rate 0.83% among 99,000 | AID 1347419 | z-score (the deposit names both 25 µM and 10 µM) | Q14289;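 active = Z-score of -3 or lower, scaled per plate to the spread of control and sample wells; inactive = z-score above -3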;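 also: negative z-score means lost luminescence so less FERM oligomerization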
Of the large screens only hits and unclear results are named; the others gave an inactive call. Most compounds without a hit are left out; they make up all but 6.5% or so of the library. Rule as the data show it, unless noted: active = inhibition above about 30%; inactive = the rest.

CCOC(=O)c1ccc(NC(=O)C(C)NS(=O)(=O)c2ccc(OC)cc2)cc1 (stereo not drawn)	PostGolgi ctrl 36
CCOc1ccc(NS(=O)(=O)c2ccc(N)cc2)cc1	none (no result: Ecoli tolC)
Cc1cc(NC(=O)CCC(=O)N(CCC(C)C)CC(=O)NCC2CCCO2)no1 (stereo not drawn)	PostGolgi ctrl 38
O=C(CS(=O)(=O)Cc1ccccc1)Nc1ccc(Cl)cn1	none (no result: Ecoli WT expand, PostGolgi ctrl, Ecoli tolC, PostGolgi yeast)
Cn1nnc(NC(=O)c2ccc3ccccc3c2)n1	none (no result: Ecoli WT expand, PostGolgi ctrl, Ecoli tolC, PostGolgi yeast)
COC(=O)c1ccc(NC(=O)CN2CCN(c3ccccc3C)CC2)cc1	none (no result: Ecoli WT expand, PostGolgi ctrl, Ecoli tolC, PostGolgi yeast)
O=C1c2ccccc2C(=O)C1c1nccc2ccccc12	PostGolgi ctrl 61 (no result: Calb biofilm kill)
O=c1[nH]c(=O)n(Cc2ccco2)c2c1C(C(F)(F)F)(C(F)(F)F)N=C(C1CCCCC1)N2	none
CCOC(=O)c1ccc(NC(=O)COc2ccc(S(=O)(=O)NC(C)CC)cc2)cc1 (stereo not drawn)	none (no result: Ecoli tolC)
COc1ccc(NC(=O)c2cc(-c3cc(C)cc(C)c3O)n[nH]2)cc1Cl	Ecoli tolC 96
COc1ccc(OC)c(CN2CCN(C(=O)c3cccc4ccccc34)CC2)c1	PostGolgi ctrl 34
O=c1[nH]c(=O)n(Cc2ccco2)c2c1C(C(F)(F)F)(C(F)(F)F)N=C(CCc1ccccc1)N2	Pyk2 oligo antag -4 (no result: Ecoli tolC)
CCN(CC(O)Cn1c2ccccc2c2ccccc21)S(=O)(=O)c1ccc(F)cc1 (stereo not drawn)	PostGolgi ctrl 50 (no result: Ecoli tolC)
CCCCOC(=O)CSc1nnc(-c2cc(OC)c(OC)c(OC)c2)o1	PostGolgi ctrl 32
CC(C)Nc1nc(NC(C)(C)C)nc(Oc2ccc(=O)n(-c3ccccc3)n2)n1	none (no result: Ecoli tolC)
CCOC(=O)c1ccc(NS(=O)(=O)N2CCCCCC2)cc1	Pyk2 oligo antag -3.1
Cn1c(=O)c2c(nc(N3CCCCCC3)n2Cc2cccc3ccccc23)n(C)c1=O	PostGolgi ctrl 62, Ecoli tolC 74
Cc1cccc(NC(=S)NNC(=O)CC(C)O)c1C (stereo not drawn)	PostGolgi ctrl 48 (no result: Calb biofilm kill, Ecoli tolC)
CC(C)(C)NC(=O)CN(Cc1cccnc1)C(=O)c1csnn1	none
CC(=O)Nc1ccc(C(=O)OCC(=O)Nc2ccccc2Sc2ccccc2)cc1	Pyk2 oligo antag -3.1 (no result: Ecoli WT expand, Calb biofilm kill, PostGolgi ctrl, Ecoli tolC, PostGolgi yeast)
CCc1cc2c(=O)c(-c3nc4ccccc4[nH]3)coc2cc1OC(=O)N1CCOCC1	PostGolgi yeast 31 (no result: Calb biofilm kill)
Cc1ccc(C)c(OCC(O)CN2CCC(C)CC2)c1C (stereo not drawn)	none
Nc1nc(Nc2cccc(F)c2)nc2ccccc12	Ecoli WT expand 63
CC(=O)c1c(C)[nH]c(C(=O)COc2ccc(C#N)cc2)c1C	PostGolgi ctrl 32 (no result: Ecoli tolC)
Cn1c(=O)c2nc(-c3ccccc3)oc2c2ccccc21	PostGolgi ctrl 61
Clc1ccc(OCCCn2cncn2)cc1Cl	none
COCCCNC(=O)c1ccccc1SC	none
CN1CCc2nc3sc(C(=O)C45CC6CC(CC(C6)C4)C5)c(N)c3cc2C1	PostGolgi ctrl 95, PostGolgi yeast 100 (no result: Calb biofilm kill, Ecoli tolC)
Cc1nn(C)cc1/C=C/C(=O)c1cccs1	none (no result: Ecoli WT expand, PostGolgi ctrl, Ecoli tolC, PostGolgi yeast)
CCN(CC)N=Nc1[nH]nc2nc(C)cc(C)c12	Ecoli WT expand 63 (no result: Calb biofilm kill, Ecoli tolC)
Cc1ccc(N2CCN(CC(O)COC3CCCCC3)CC2)cc1 (stereo not drawn)	none
CC(=O)C1=C(O)C(=O)N(Cc2ccco2)C1c1ccc2c(c1)OCO2 (stereo not drawn)	none
Cc1cccc2c1NC(=O)/C2=C\C(=O)c1cccs1	PostGolgi ctrl 52 (no result: Ecoli tolC)
CCN1CCN(c2nc(-c3ccncc3)nc3ccccc23)CC1	none (no result: Ecoli tolC, Pyk2 oligo antag)
COc1cccc(NC(=O)c2cccc(OC)c2OC)c1	PostGolgi ctrl 48
Cc1cccc(-n2c(C)nc3sccc3c2=O)c1	none (no result: Calb biofilm kill, Ecoli tolC)
CCOCCCNc1ncnc2c1[nH]c1ccccc12	none
Cc1cc(NC(=O)Cn2nnc3sc4c(c3c2=O)CCC(C(C)(C)C)C4)no1 (stereo not drawn)	PostGolgi ctrl 31, Ecoli tolC 76 (no result: Calb biofilm kill)
CCNC(=O)N1c2ccc(OCC)cc2C(C)=CC1(C)C	none (no result: Calb biofilm kill)
CCc1ccc2c(c1)/C(=C/C(=O)c1cccs1)C(=O)N2	PostGolgi ctrl 87, PostGolgi yeast 76 (no result: Ecoli tolC)
Cn1c(Oc2ccccc2)c(C=O)c2ccccc21	none (no result: Calb biofilm kill, Ecoli tolC)
Cc1ccc2oc(=O)c3cnn(CC(=O)N(CCCN4CCOCC4)Cc4ccco4)c3c2c1	none (no result: Pyk2 oligo antag)
Cc1cc(C)nc(SCc2nnc(SCC(=O)Nc3nc(-c4ccccc4)cs3)n2C)n1	none (no result: Ecoli WT expand, PostGolgi ctrl, Ecoli tolC, PostGolgi yeast)
COc1ccc(OC)c(-c2cc(C(=O)N3CCN(c4ncccn4)CC3)c3ccccc3n2)c1	none
Nc1nc2ccc(Oc3ccccc3)cc2s1	PostGolgi ctrl 32
CCn1c(C(=O)N2CCC(Cc3ccccc3)CC2)cc2sccc21	Ecoli tolC 80
C=C(C)COc1ccc(-c2nc(N)ncc2Oc2ccccc2OC)c(O)c1	Pyk2 oligo antag -4.3
Cc1ccc(C(=O)N2CCN(c3cccc(Cl)c3)CC2)cc1C	Ecoli tolC 68
CN1CCN(c2ncnc3c2sc2nc(N4CCCC4)c4c(c23)CC(C)(C)OC4)CC1	none (no result: Ecoli WT expand, Calb biofilm kill, PostGolgi ctrl, PostGolgi yeast, Pyk2 oligo antag)
COc1cc2c(C(=O)O)c(C)n(CC(C)C)c2c2ccccc12	PostGolgi ctrl 33 (no result: Ecoli tolC)
COc1ccc(OC)c(C(C)NC=O)c1 (stereo not drawn)	PostGolgi ctrl 39
CCCc1nc(NCc2ccncc2)c2nnn(Cc3ccccc3F)c2n1	none
Cc1nnc(NC(=O)c2ccc3ccccc3c2)o1	Ecoli WT expand 50
CC(=O)Nc1ccc(S(=O)(=O)N2CCN(c3cc(C)nc4ccccc34)CC2)cc1	none
OCCCc1nc2n(n1)C(c1cccs1)C=C(c1ccc(Br)cc1)N2 (stereo not drawn)	none (no result: Ecoli tolC, Pyk2 oligo antag)
CN1CCN(c2nc3c(c(=O)n(C)c(=O)n3C)n2Cc2cccc3ccccc23)CC1	none
Oc1c(C(Nc2ccccn2)c2ccccn2)ccc2cccnc12 (stereo not drawn)	Ecoli WT expand 54
CCN1CCN(Cc2nc3c(c(=O)n(C)c(=O)n3C)n2Cc2ccccc2Cl)CC1	PostGolgi ctrl 31 (no result: Pyk2 oligo antag)
COc1ccccc1-c1cc(C(=O)NC(C)c2ccccc2)no1 (stereo not drawn)	PostGolgi ctrl 61, Ecoli tolC 72
Cc1ccc(C)c(SCC(=O)Nc2nnc(-c3ccccc3)o2)c1	Ecoli tolC 100
CCSC(C)CC1C/C(=N/O)c2c(CC)noc2C1 (stereo not drawn)	Ecoli tolC 61
c1ccc(-c2nc(NCC3CCCO3)c3ccccc3n2)nc1 (stereo not drawn)	none (no result: Calb biofilm kill)
COc1cccc(C(=O)Nc2ccc(N(C)C)cc2)c1OC	none
N#Cc1c(/N=C/c2ccccc2)oc(-c2ccccc2)c1-c1ccccc1	none (no result: Ecoli WT expand, PostGolgi ctrl, Ecoli tolC, PostGolgi yeast)
Cn1c(C(=O)N2CCc3ccccc3C2)cc2oc3ccccc3c21	PostGolgi ctrl 56, Ecoli tolC 69 (no result: Calb biofilm kill)
CCOC(=O)N1CCN(C(=O)CSc2nnc(-c3cc(OC)cc(OC)c3)o2)CC1	none
O=Cc1cn(-c2ccccc2)nc1-c1cc2cc(O)ccc2oc1=O	none (no result: Calb biofilm kill, Ecoli tolC)
CCn1c(-c2csc3c2CCC(C)C3)n[nH]c1=S (stereo not drawn)	none (no result: Ecoli WT expand, Calb biofilm kill, PostGolgi ctrl, Ecoli tolC, PostGolgi yeast)
COC(=O)c1sccc1NC(=O)CN1CCN(c2ccc(F)cc2)CC1	PostGolgi ctrl 32

Screens as filed in PubChem.
